High-throughput results: PubChem, SRMLSC
This is one part of a sample in which hits are shown more often than they occur.
H69AR inhibit = proliferation blockers of H69AR lung cancer cells, primary screen, cell-based, human, 86K library | AID 598, 2007 | viability, % at 10 µM | H69AR lung tumor viability, ATP luminescence, 72 h; active compounds read low | 85,000 tested, 6% active;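 active = viability at or below 40%; inactive = viability above 40%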;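 also: multidrug resistant small cell line overexpressing MRP-1 efflux transporter; 100% = mean luminescence of untreated control wells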
HUVEC inhibit = inhibitors of HUVEC proliferation, primary screen, cell-based, 384-well | CellTiter-Glo luminescence, 72 h; active compounds read low | viability, % at 10 µM (by protocol) | 86,000 tested, 1.1% active;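 active = viability at or below 30%; inactive = viability above 30%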;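 also: 100% = median luminescence of DMSO-only cell control wells on each plate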
PTEN del growth = growth suppression of PTEN-null HCT116, primary screen, cell-based, CellTiter-Glo; HCT116 PTEN-null viability, 60 h; active compounds read low; viability, % at 10 µM; 140,000 tested, 1.2% active;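 active = viability at or below a set limit, 4 SD under the median of all tested compounds, cut at about 3.7% in these data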;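 also: PTEN knockout HCT116 line with beta catenin targeted HCT116 as companion control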
HCT116 bCat-KO = primary screen for growth suppressors in beta-catenin knockout HCT116 cells (colon tumor, human); 140,000 tested, 1.5% active; viability, % at 10 µM; HCT116 beta-catenin knockout viability, CellTiter-Glo, 60 h; active compounds read low;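 active = viability at or under a set limit, the compound median less 4 SD, cut at about 6% in these data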;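 also: 0% = Hyamine 1622 control at 20 µM and 100% = untreated cell control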
Lung fibro prol = antiproliferative effect on LL 47 fibroblasts – human, LL 47 cells, CellTiter-Glo luminescence, primary screen; LL 47 human lung fibroblast viability, ATP luminescence; active compounds read low; 85,000 tested, 1.1% active; viability, % at 10 µM; AID 719, 2007;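 active = viability at or below 50% in the single dose screen; inactive = viability above 50%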;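 also: compound exposure lasted 72 h before the ATP readout; 100% = median luminescence of untreated cell-only wells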
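Signal: luminescent ATP detection, CellTiter-Glo; assay system: LL 47 human lung fibroblasts; input: 1,150 cells/well; incubation: overnight cell rest, 72 h compound treatment at 37 °C; measure: % viability versus median cells-only luminescence; medium: IMEM growth medium with 15% fetal bovine serum; dosing: compound addition at 0.1% DMSO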
Active calls of the source: *; · = no result given.

SMILES | H69AR inhibit | HUVEC inhibit | PTEN del growth | HCT116 bCat-KO | Lung fibro prol
CCn1c(=O)c(C(=O)Nc2ccsc2C(=O)OC)c(O)c2ccccc21 | · | · | 5 | 4.7* | ·
CCCCCCc1cc2cc(-c3nnc(-c4ccccc4OC)o3)c(=O)oc2cc1O | 3.0* | 63 | 4 | 12 | 72
O=S(=O)(c1ccc(N2CCCC2c2nc3ccccc3s2)nc1)N1CCOCC1 (configuration not stated) | 23* | 97 | 88 | 90 | 88
COc1cc(C(=O)Oc2ccccc2/C=N/NC(=O)c2ccc(C)c(Cl)c2)cc(OC)c1OC | · | · | 2.7* | 5.2* | ·
CCCCOc1ccc(C(=O)OC2CC(C)N(C)CC2C)cc1 (configuration not stated) | 63 | 15* | 63 | 54 | 88
COCCNC(=O)/C(=C/c1ccccc1Cl)c1ccccc1 | · | · | 89 | 84 | ·
Cc1ccc(C)c(NC(=S)NC(NC(=O)Cc2cccc3ccccc23)C(Cl)(Cl)Cl)c1 (configuration not stated) | 2.3* | 4.3* | 2.6* | 17 | 4.4*
Cc1ccc(OCc2nnc(SCC(=O)Nc3cccc4ccccc34)n2-c2ccccc2)cc1 | 18* | 79 | 45 | 54 | 4.2*
CSc1cc(-c2ccc(Cl)cc2)n(Cc2ccccc2)c(=O)c1C#N | 5.4* | 8.8* | 94 | 90 | 27*
CCOc1cccc2cc(-c3cn4cc(C)ccc4n3)c(=O)oc12 | · | 92 | 1.3* | 1.1* | 24*
CCOc1cc(/C=N/N=C(N)N)ccc1OCc1ccc(Cl)cc1 | · | · | 1.2* | 1.3* | ·
COc1cc(/C=N/Nc2nnc3c(n2)[nH]c2ccccc23)ccc1O | · | · | 104 | 94 | ·
CCCCn1c(NC(=O)C2CCCCC2)nc2ccccc21 | 54 | 61 | 9 | 5.2* | 57
CC(C)Oc1ccc(C(=O)Nc2ccc(NC(=O)c3ccco3)c(Cl)c2)cc1 | 88 | 105 | 92 | 82 | 102
Fc1cc(F)c2nc(Nc3nc4cc5c(cc4s3)OCO5)sc2c1 | · | · | 6 | 1.3* | ·
O=C(CCn1c(=O)oc2ccccc21)N1CCN(c2ccccc2Cl)CC1 | 18* | 62 | 30 | 30 | 66
CCCCN(Cc1cc2cc(OC)ccc2[nH]c1=O)C(=O)COc1ccccc1 | 39* | 93 | · | · | 104
CNC(=O)N(C1=NCC(C)S1)c1ccc(F)cc1F (configuration not stated) | 87 | 76 | 92 | 87 | 92
COc1ccc(-c2oc3ncnc(NCCCN4CCOCC4)c3c2-c2ccc(OC)cc2)cc1 | 5.7* | 44 | 58 | 49 | 60
COc1ccc(-c2coc3cc4oc(=O)cc(-c5ccccc5)c4cc23)cc1F | · | · | 2.1* | 2.6* | ·
Cc1cc(NC(=O)c2c(F)cccc2F)n(-c2nc3ccccc3[nH]2)n1 | 36* | 72 | 14 | 18 | 85
COc1ccc2c(c1)O/C(=C\c1sccc1C)C2=O | · | · | 86 | 83 | ·
COc1ccccc1OCC(O)Cn1c(=N)n(Cc2ccccc2)c2ccccc21 (configuration not stated) | 51 | 36 | 8 | 5.2* | 60
Cc1csc(=O)n1CCC(=O)O | 98 | 97 | 95 | 90 | 94
CCOC(=O)c1cnc(-n2nc(C)cc2C)nc1NC1CCCCC1 | 1.1* | 32 | 2.1* | 1.9* | ·
SMILES | H69AR inhibit | HUVEC inhibit | PTEN del growth | HCT116 bCat-KO | Lung fibro prol
COc1ccc(N(CC(=O)Nc2nc3ccc(C)cc3s2)S(=O)(=O)c2c(C)nn(C)c2C)cc1 | 15* | 73 | 32 | 26 | 86
O=[N+]([O-])c1ccc(-c2cc(-c3ccncc3)nc3ccc4ccccc4c23)cc1 | · | · | 85 | 86 | ·
COc1ccc2nc(Nc3sc4c(c3C(N)=O)CCCC4)sc2c1 | · | · | 86 | 91 | ·
O=c1c2ccccc2sn1-c1ccc(S(=O)(=O)N2CCCCC2)cc1 | 44 | 62 | · | · | 37*
COc1ccc(CNC(=O)c2ccc(-c3ccccc3)cc2)cc1 | · | · | 96 | 102 | ·
O=C(Nc1nnc(-c2ccc(Cl)cc2)o1)c1nc2ccccc2s1 | 17* | 38 | 70 | 78 | 95
CCC(=O)N1CCc2cc(S(=O)(=O)NC(C(=O)NC3CCCc4ccccc43)C(C)C)ccc21 (configuration not stated) | · | · | 85 | 96 | ·
Cc1oc(-c2ccccc2F)nc1CN1CCC(C(=O)NCc2ccco2)CC1 | 38* | 101 | 89 | 78 | 101
Cc1cccc(C(=O)NCc2nnc3c4ccccc4c(-c4ccccc4)nn23)c1 | · | · | 66 | 71 | ·
CCCn1c(=O)c(C(=O)Nc2nnc(CC)s2)c(O)c2ccccc21 | 23* | 110 | · | · | 99
CCOC(=O)C1=C(N)n2c(s/c(=C/c3ccco3)c2=O)=C(C(=O)OC)C1c1ccco1 (configuration not stated) | 4.8* | 13* | 2.4* | 2.2* | 80
S=c1sc(SCCOc2ccccc2)nn1-c1ccccc1 | · | · | 79 | 76 | ·
C/C(=N/NC(=O)c1cnccn1)c1cccs1 | · | · | 92 | 78 | ·
O=C(Nc1ccc(OCC(F)(F)C(F)F)c(C(F)(F)F)c1)c1ccccc1O | · | · | 5 | 5.2* | ·
CCCCCCc1cc2cc(-c3nnc(-c4cc(OC)c(OC)c(OC)c4)o3)c(=O)oc2cc1O | 2.3* | 76 | 9 | 11 | 62
COc1ccc(C2c3ccc4ccccc4c3Oc3ncn(CCN4CCOCC4)c(=N)c32)cc1 (configuration not stated) | 1.9* | 2.1* | 1.8* | 2.1* | 3.2*
Cc1cccc(C)c1NC(=O)c1ccc([N+](=O)[O-])s1 | · | · | 28 | 29 | ·
CCc1ccc(OCC(=O)Nc2cccc3c2CCCC3)cc1 | · | · | 98 | 89 | ·
C=CCNC(=O)COc1ccc(Br)cc1Cl | 94 | 110 | 98 | 97 | 107
COc1ccccc1N1C(=O)C2ON(c3ccccc3)C(c3ccc(N(C)C)cc3)C2C1=O (configuration not stated) | 11* | 81 | 94 | 99 | 107
FC(F)(F)c1nnc2ccc(N3CCOCC3)nn12 | 102 | 108 | 103 | 99 | 93
COc1ccc(-c2nc(-c3ccccc3)c(-c3cc([N+](=O)[O-])ccc3C)[nH]2)cc1O | 55 | 61 | 72 | 68 | 97
Cc1ccccc1NC(=O)c1c(O)c2cccc3c2n(c1=O)CC3 | 66 | 104 | · | · | 98
Cc1ccc2[nH]c(=O)c(C(c3nnnn3CCc3ccccc3)N3CCOCC3)cc2c1 (configuration not stated) | 91 | 100 | 102 | 97 | 96
Cc1[nH]nc(SCC(=O)NCc2ccc(Cl)cc2)c1[N+](=O)[O-] | · | · | 93 | 92 | ·
